Reference: ChEMBL document CHEMBL2384986, “Re-evolution of the 2-phenylquinolines: ligand-based design, synthesis, and biological evaluation of a potent new class of Staphylococcus aureus NorA efflux pump inhibitors to combat antimicrobial resistance” (J Med Chem, 2013)
Active and inactive are the calls of the source. No cut-off for these calls is given here.

Legend:
Staphylococcus aureus [1] = assay: Antibacterial activity against Staphylococcus aureus 1199B overexpressing NorA and grlA A116E mutant assessed as growth inhibition by microdilution method; format: functional
Summary of the method: (§1)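 Broth microdilution MIC per CLSI guidelines for intrinsic antistaphylococcal activity; highest concentration tested 100 μg/mL. SA-1199 is the norA wild-type parent, SA-1199B overexpresses norA and carries GrlA A116E, and SA-K2378 overexpresses norA from multicopy plasmid pCU1 in the norA-deleted SA-K1902 background.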

[2] = molecular target: Quinolone resistance protein NorA (Staphylococcus aureus, UniProt P0A0J7); assay: Inhibition of NorA in Staphylococcus aureus 1199B harboring grlA A116E mutant assessed as inhibition of ethidium bromide efflux measured for 5 mins by fluorometric analysis
Summary of the method: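 Fluorometric EtBr efflux assay in SA-1199B (norA overexpressing, GrlA A116E) over a 5 min time course, compared with no-inhibitor control. Increasing inhibitor concentrations were tested, and IC50 was read by inspection of the dose-response plots. Usually run in duplicate.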

[3] = molecular target: T1, Quinolone resistance protein NorA (Staphylococcus aureus) (UniProt P0A0J7); assay: Inhibition of NorA in Staphylococcus aureus 1199B harboring grlA A116E mutant assessed as inhibition of ethidium bromide efflux at 50 uM measured for 5 mins by fluorometric analysis relative to control
T1 sequence (whole entry): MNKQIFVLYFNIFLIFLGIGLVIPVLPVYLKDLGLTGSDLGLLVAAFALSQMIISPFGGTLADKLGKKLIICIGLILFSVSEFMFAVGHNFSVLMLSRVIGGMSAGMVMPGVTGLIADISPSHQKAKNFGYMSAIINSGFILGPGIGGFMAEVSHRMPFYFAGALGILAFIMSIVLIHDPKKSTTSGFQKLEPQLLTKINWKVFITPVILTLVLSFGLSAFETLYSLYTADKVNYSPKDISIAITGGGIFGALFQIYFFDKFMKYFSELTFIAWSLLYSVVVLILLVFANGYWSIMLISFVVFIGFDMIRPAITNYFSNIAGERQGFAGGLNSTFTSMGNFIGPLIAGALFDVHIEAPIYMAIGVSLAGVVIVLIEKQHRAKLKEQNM
Summary of the method: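 EtBr loss from SA-1199B (norA overexpressing, GrlA A116E) measured fluorometrically with inhibitor at 50 μM, compared with no-inhibitor control. Read-out is mean total efflux over a 5 min time course, expressed as percent reduction in efflux. Usually run in duplicate.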

Staphylococcus aureus [4] = assay: Inhibition of MepA in Staphylococcus aureus K2886 assessed as reduction of ethidium bromide MIC at 0.78 to 100 ug/mL
Summary of the method: (§2)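 The strains are norA-deleted S. aureus carrying pALC2073-mepA (K2886) or the empty pALC2073 vector (K2885). Cloned genes are under a xyl/tetO promoter, induced by 0.05 μg/mL tetracycline, which was present in all experiments with these strains. EtBr MICs were determined by CLSI microdilution, with and without test compound.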

Staphylococcus aureus [5] = assay: Reduction of ethidium bromide MIC in mepA-deficient Staphylococcus aureus K2885 at 0.78 to 100 ug/mL; format: functional, organism-based; summary of the method: as §2
[6] = molecular target: T1, Quinolone resistance protein NorA (Staphylococcus aureus); assay: Inhibition of NorA in Staphylococcus aureus K2378 assessed as reduction of ciprofloxacin MIC at 0.78 to 100 ug/mL relative to control
Summary of the method: (§3)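 Ciprofloxacin MIC determined by CLSI broth microdilution, alone and combined with scalar dilutions of freshly prepared test compound; checkerboard combination format. Strains: ATCC 25923 (wild type), SA-1199 (norA wt), SA-1199B (norA overexpressing, GrlA A116E), SA-K2378 (norA on multicopy pCU1) and SA-K1902 (norA-deleted).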

Staphylococcus aureus [7] = assay: Reduction of ciprofloxacin MIC in norA-deficient Staphylococcus aureus K1902 at 0.78 to 100 ug/mL; format: functional, organism-based; summary of the method: as §3
[8] = molecular target: T1, Quinolone resistance protein NorA (Staphylococcus aureus); assay: Inhibition of wild type NorA in Staphylococcus aureus 1199 assessed as reduction of ciprofloxacin MIC at 0.78 to 100 ug/mL; summary of the method: as §3
[9] = molecular target: T1, Quinolone resistance protein NorA (Staphylococcus aureus); assay: Inhibition of NorA in Staphylococcus aureus ATCC 25923 assessed as reduction of ciprofloxacin MIC at 0.78 to 100 ug/mL; summary of the method: as §3
Staphylococcus aureus [10] = assay: Antibacterial activity against Staphylococcus aureus K2378 overexpressing norA assessed as growth inhibition by microdilution method; format: functional; summary of the method: as §1
Staphylococcus aureus [11] = assay: Antibacterial activity against norA-deficient Staphylococcus aureus K1902 assessed as growth inhibition by microdilution method; format: functional
Summary of the method: (§4)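 Broth microdilution MIC determination following CLSI guidelines. Strains: wild-type ATCC 25923 and SA-K1902 (norA−). Intrinsic activity was tested up to a top concentration of 100 μg/mL.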

Staphylococcus aureus [12] = assay: Antibacterial activity against wild type Staphylococcus aureus ATCC 25923 assessed as growth inhibition by microdilution method; format: functional; summary of the method: as §4
Staphylococcus aureus [13] = assay: Antibacterial activity against Staphylococcus aureus 1199 harboring wild type norA assessed as growth inhibition by microdilution method
Staphylococcus aureus [14] = assay: Inhibition of MepA in Staphylococcus aureus K2886 assessed as reduction of ethidium bromide MIC at 0.78 ug/mL relative to control
Summary of the method: (§5)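 Ethidium bromide MIC by CLSI microdilution, alone and combined with test compound. Strain SA-K2886 is norA-deleted and carries pALC2073-mepA, with mepA under a xyl/tetO promoter; 0.05 μg/mL tetracycline was included throughout to induce expression.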

[15] = molecular target: T1, Quinolone resistance protein NorA (Staphylococcus aureus); assay: Inhibition of NorA in Staphylococcus aureus 1199B harboring grlA A116E mutant assessed as reduction of ciprofloxacin MIC at 3.13 ug/mL relative to control; summary of the method: as §3
[16] = molecular target: T1, Quinolone resistance protein NorA (Staphylococcus aureus); assay: Inhibition of NorA in Staphylococcus aureus K2378 assessed as reduction of ciprofloxacin MIC at 0.78 ug/mL relative to control; summary of the method: as §3
Staphylococcus aureus [17] = assay: Inhibition of MepA in Staphylococcus aureus K2886 assessed as reduction of ethidium bromide MIC at 1.56 ug/mL relative to control; summary of the method: as §5

Structure (SMILES) | MIC (Staphylococcus aureus [1]) [µM] | IC50 [2] [µM] | inhibition [3] [%] | inhibition (Staphylococcus aureus [4]) | Activity (Staphylococcus aureus [5]) | fold change (FC) [6] | Activity (Staphylococcus aureus [7]) | inhibition [8] | inhibition [9] | MIC (Staphylococcus aureus [10]) [µg/mL] | MIC (Staphylococcus aureus [11]) [µg/mL] | MIC (Staphylococcus aureus [12]) [µg/mL] | MIC (Staphylococcus aureus [13]) [µg/mL] | fold change (FC) (Staphylococcus aureus [14]) | fold change (FC) [15] | fold change (FC) [16] | fold change (FC) (Staphylococcus aureus [17])
CCCOc1ccc(-c2cc(OC3CN4CCC3CC4)c3ccccc3n2)cc1 (configuration not stated) | > 200 | 14.8 | 91.3 |  |  |  |  |  |  |  |  |  |  |  |  |  | 
CCCOc1ccc(-c2cc(OCCN3CCc4ccccc4C3)c3ccccc3n2)cc1 |  |  | 67.9 |  |  |  |  |  |  |  |  |  |  |  |  |  | 
CCCOc1ccc(-c2cc(OCCN3CCN(Cc4ccccc4)CC3)c3ccccc3n2)cc1 | > 200 | 3.8 | 81.2 | Active | inactive | 4 | inactive | inactive | inactive | > 100 | > 100 | > 100 | > 100 |  |  |  | 
CCCOc1ccc(-c2cc(OCCN(C(C)C)C(C)C)c3ccccc3n2)cc1 | > 200 | 8.3 | 88.2 | Active | inactive | 4 | inactive | inactive | inactive | > 100 | 100 | > 100 | > 100 |  |  |  | 
CCCOc1ccc(-c2cc(OCCN(Cc3ccccc3)Cc3ccccc3)c3ccccc3n2)cc1 |  |  | 0 |  |  |  |  |  |  |  |  |  |  |  |  |  | 
CCCOc1ccc(-c2cc(OCC(C)N(C)C)c3ccccc3n2)cc1.Cl (configuration not stated) | > 200 | 7.5 | 90.4 |  |  | 4 | inactive | inactive | inactive |  |  |  | > 100 |  |  |  | 
CCCOc1ccc(-c2cc(OCCN3CCCCCC3)c3ccccc3n2)cc1 | > 200 | 6.4 | 86 | Active | inactive | 16 | inactive | inactive | inactive | 50 | 50 | > 100 | > 100 | 16 | 16 | 16 | 
CCCOc1ccc(-c2cc(OCCN3CCSCC3)c3ccccc3n2)cc1 |  |  | 57.7 |  |  |  |  |  |  |  |  |  |  |  |  |  | 
CCCOc1ccc(-c2cc(OCCN3CCc4cc(OC)c(OC)cc4C3)c3ccccc3n2)cc1 |  |  | 79.6 |  |  |  |  |  |  |  |  |  |  |  |  |  | 
Fc1ccc([C@H]2CCNC[C@@H]2COc2ccc3c(c2)OCO3)cc1 |  |  | 85 |  |  |  |  |  |  |  |  |  |  |  |  |  | 
COC(=O)[C@H]1[C@H]2C[C@@H]3c4[nH]c5cc(OC)ccc5c4CCN3C[C@H]2C[C@@H](OC(=O)c2cc(OC)c(OC)c(OC)c2)[C@@H]1OC [RESERPINE] | > 150 | 9.2 |  |  |  | 4 | inactive | inactive | inactive | > 100 | > 100 | > 100 | > 100 |  |  |  | 
CCCOc1ccc(-c2cc(OCCN3CCOCC3)c3ccccc3n2)cc1 | > 200 | 10.7 | 86.9 |  |  |  |  |  |  |  |  |  |  |  |  |  | 
CCCOc1ccc(-c2cc(OCCN3CCCC3)c3ccccc3n2)cc1 | > 200 | 9.3 | 94.2 |  |  |  |  |  |  |  |  |  |  |  |  |  | 
CCCOc1ccc(-c2cc(OCCN3CCN(C)CC3)c3ccccc3n2)cc1 | > 200 | 9.7 | 91 |  |  |  |  |  |  |  |  |  |  |  |  |  | 
CCCOc1ccc(-c2cc(OCCN3CCNCC3)c3ccccc3n2)cc1 | > 200 | 8.3 | 93.4 | Active | inactive | 4 | inactive | inactive | inactive | 50 | 25 | > 100 | > 100 |  | 16 |  | 16
